Screening results: PubChem BioAssay, several laboratories
This is a sample that favours compounds with a hit; in the whole collection about 3.5% have one here.
MT stabilize HCS = microtubule stabilizers in HeLa cells; HeLa tubulin immunostaining HCS, 24 h; share of cells brighter than vehicle mean+2SD; % tubulin-high responders, % at 10 µM; hit rate 0.83% among 200,000; AID 2205;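 active = plate Z-score above 3 for both tubulin-high and condensed-nucleus cell shares, with cell loss under 80%, at 10 µM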;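 also: anti alpha tubulin signal scored within the nucleus-defined area of each cell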
BB579 growth dn = chemicals that inhibit yeast BB579 growth in restrictive medium (lifespan-shortening candidates). S. cerevisiae BB579 growth, OD615, 48 h. hit rate 0.51% among 140,000. inhibition, % at 10 µM;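 active = inhibition above a set limit, 3 SD over the mean compound inhibition, cut at about 44% in these data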
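Assay system: S. cerevisiae DeaD strain BB579 yeast. Medium: CSMM-D restrictive synthetic medium containing dextrose (glucose). Times: 4 h cell preincubation, 48 h compound exposure, 30 °C humidified. Signal: OD615 turbidity measurement. Benchmarks: positive control amphotericin B 10 µg/mL.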
bCat nuc transl = modulators of beta-catenin nuclear translocation; HeLa beta-catenin nuclear translocation, immunofluorescence imaging; nuclear translocation activity, % at 5 µM; hit rate 0.3% among 190,000;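 active = nuclear translocation activity above 50% at 5 µM, with a well cell count of 50 or more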;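 also: per-cell ratio of nuclear to cytoplasmic median beta-catenin stain intensity; plate controls were DMSO negative control for no effect and GSK-3 inhibitor IX positive control for full effect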
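Test system: human HeLa cells, endogenous beta-catenin. Times: 24 h compound exposure, 37°C. Measured by: beta-catenin immunofluorescence imaging with DAPI.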
RAM inhibit = inhibitors of the yeast RAM network; hit rate 1.8% among 190,000; inhibition, % at 50 µM; S. cerevisiae dse1pr::URA3 reporter, 5-FOA growth OD615, 2 d; analog-sensitive cbk1-as2 kinase mutant strain; AID 868;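 active = inhibition above a set limit, 3 SD over mean compound inhibition, cut at about 8.4% in these data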;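 also: 0% = DMSO-only wells with no growth and 100% = 10 µM 1-NA-PP1 full growth; inhibition rescues growth on 5-FOA so higher OD means more RAM inhibition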
Yeast life ext = extends the lifespan of yeast; S. cerevisiae growth with nicotinamide, OD615; deaD strain in restrictive glucose medium; hit rate 0.68% among 130,000; AID 775; inhibition of the nicotinamide effect, % at 10 µM;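 active = inhibition above a set limit, placed 3 SD over the median of all compounds, cut at about 26% in these data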;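 also: 0% = nicotinamide-treated wells and 100% = cells grown without nicotinamide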
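System: Modified budding yeast, DeaD strain | Buffer or medium: Restrictive glucose medium | Also added: 1.5 mM nicotinamide | Doses: 10 µM single point, 0.25% DMSO | Schedule: 48 h compound exposure at 30 °C, humidified | Detection: Absorbance at 615 nm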
Efa HMGR inh = inhibitors of class II HMG-CoA reductase from Enterococcus faecalis; purified E. faecalis HMGR, NADPH absorbance 340 nm kinetic; inhibition, % at 10 µM; hit rate 0.41% among 190,000; AID 1066;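 active = inhibition above a set limit, the median over all tested compounds plus 3 SD, cut at about 9.5% in these data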;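 also: enzyme runs in reverse so mevalonate oxidation gives rising NADPH absorbance; 0% = complete reaction with DMSO and 100% = background rate lacking mevalonate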
An asterisk follows results filed as active; nt = not tested or not shown.

SMILES | MT stabilize HCS | BB579 growth dn | bCat nuc transl | RAM inhibit | Yeast life ext | Efa HMGR inh
CCOC(=O)C1=C(C)N(c2ccc(C)c(C)c2)C(=O)/C1=C\c1ccco1 | 5 | -19 | -3 | 11* | -10 | -3
Cc1cccnc1NC(=O)NC(=O)c1ccc(C(C)(C)C)s1 | nt | nt | 13 | nt | nt | nt
COc1cc(OC)c(NC(=O)CCCn2c(=O)oc3ccccc32)cc1Cl | 1 | -19 | -2 | 11* | 2 | 1
CC(C)COC(=O)Cn1cnc2ccc(Br)cc2c1=O | 6 | -14 | 4 | -1 | 27* | 2
COC(=O)C(C)n1cnc2c(nnn2-c2ccc(OC)cc2)c1=O (stereo not drawn) | 3 | 6 | 2 | 1 | -1 | 14*
CC1CCCCN1CC(=O)Nc1ccccc1Sc1ccccc1 (stereo not drawn) | 3 | -36 | 0 | 2 | 4 | -1
O=C(Nc1ccc(OC(F)F)c(Cl)c1)C(c1ccccc1)c1ccccc1 | 2 | -25 | 1 | 9.6* | 2 | 2
CCOC(=O)c1cc(-c2ccccc2)sc1NC(=O)CC(C)C | 2 | -22 | 0 | 0 | -26 | -5
CCCOc1ccc2ccccc2c1/C=N/n1c(C)nnc1-n1nc(C)cc1C | 55* | -2 | 168* | -1 | -9 | -1
O=C(C1c2ccccc2Oc2ccccc21)N1CCN(c2ccc(Cl)cc2)CC1 | 33* | -44 | nt | 5 | -6 | -2
CCOC(=O)C1=C(CC)Nc2ccccc2N/C1=N\S(=O)(=O)c1ccc(C(=O)OCC)cc1 | 3 | nt | -4 | 9.3* | nt | -1
COc1ccc(C)cc1NC(=O)COC(=O)C1CCN(C(=O)c2ccc(Cl)cc2)CC1 | 5 | nt | 0 | 0 | nt | 19*
CC(C)=C1C(=O)NN(c2ccc(C)c(Cl)c2)C1=O | 2 | -23 | -1 | 3 | 45* | -3
O=C(c1cc(COc2c(F)cccc2F)on1)N1CCC(c2ccccc2Cl)C1 (stereo not drawn) | 3 | nt | 0 | 8.4* | nt | -7
O=[N+]([O-])c1ccccc1OCc1nc(-c2cccs2)no1 | 4 | nt | -2 | 2 | nt | 4
COc1ccc(CNC(=O)c2ccccc2C(=O)O)cc1 | 4 | -42 | -1 | 1 | 2 | -3
COc1cc2c(cc1OC)CN(C(=O)c1cc3ccccc3oc1=O)CC2 | 19* | 11 | 1 | 4 | -6 | -2
O=C(NC(=S)NNC(=O)c1cc2ccccc2cc1O)c1ccco1 | 2 | nt | -3 | 6 | nt | -2
O=C(Nc1ccc(Cl)cn1)c1ccccc1[N+](=O)[O-] | 23* | nt | 1 | 2 | nt | -4
COc1cccc(OCCn2cc(C(=O)c3ccco3)c3ccccc32)c1 | 1 | -26 | 0 | 10* | -12 | -1
O=C(c1ccc(Cl)c(Cl)c1)N1CCC(=O)N(C(COCc2cccc(C(F)(F)F)c2)Cc2ccccc2)CC1 (stereo not drawn) | 5 | -39 | nt | 9.0* | 7 | 0
CC(C)=NOc1nc(N(C)C)nc(N2CCOCC2)n1 | nt | nt | 0 | nt | nt | nt
O=C(O)CCNC(=O)c1ccc(Br)o1 | 4 | -15 | -2 | 0 | 2 | 1
O=C1c2ccccc2C(=O)N1c1ncn[nH]1 | nt | nt | -3 | nt | nt | nt
CCOc1ccc(CCNC(=O)C(CCC(N)=O)NC(=O)OCc2ccccc2)cc1OCC (stereo not drawn) | 1 | nt | 6 | 2 | nt | -1
SMILES | MT stabilize HCS | BB579 growth dn | bCat nuc transl | RAM inhibit | Yeast life ext | Efa HMGR inh
CCOC(=O)Nc1ccc(S(=O)(=O)N2CCC(C)CC2)cc1 | 18* | nt | 3 | 1 | nt | -4
COC(=O)c1ccc(Oc2cc(C)nc(Cl)n2)cc1 | 3 | nt | 0 | 2 | nt | -4
COC(=O)Nc1nc2ccc(-c3n[nH]c(=O)c4ccccc34)cc2[nH]1 | 4 | -18 | 6 | 2 | -2 | -5
Cc1[nH]n(-c2ccccc2)c(=O)c1C(C[N+](=O)[O-])c1ccc(Cl)cc1 (stereo not drawn) | 3 | -21 | -3 | 0 | 18 | 0
COCC(C)NC(=O)/C(=C/c1ccccc1)c1ccccc1 (stereo not drawn) | 6 | nt | 7 | 2 | nt | 2
O=C(CCn1cnc(-c2ccccc2)c1-c1ccccc1)N/N=C/c1ccc(O)cc1 | 23* | -32 | 6 | 1 | -11 | -8
N#Cc1nc(COc2ccccc2)oc1N1CCN(Cc2ccccc2)CC1 | 3 | -33 | -1 | 1 | -6 | 1
COc1ccc(-c2n[nH]c(C(F)(F)F)c2-c2cc3ccccc3o2)c(O)c1 | 30* | 100* | 94* | -1 | -29 | -3
Cc1nc2ccccc2n1-c1ccccc1 | 3 | -25 | -4 | 1 | 54* | 1
CCOc1ncccc1C(=O)OCC(=O)Nc1ccc(C(N)=O)cc1 | nt | nt | 1 | nt | nt | nt
CCN(CC)C(=S)NC(=O)c1cccnc1 | 1 | nt | 0 | 1 | nt | 18*
Cn1c(=O)c2nc(NCc3ccccc3)cnc2n(C)c1=O | 5 | 13 | 1 | 1 | -12 | 0
O/N=C/c1cc(Br)ccc1OCc1ccc(F)cc1 | 3 | nt | nt | nt | nt | nt
CCSc1ccc(-c2nn(-c3ccccc3)cc2/C=C(/C#N)C(=O)NC)cc1 | 2 | -19 | -1 | 4 | 3 | -10
Cc1nc(SCc2ccc([N+](=O)[O-])cc2)nc2ccccc12 | 4 | 2 | -1 | 9.5* | -13 | -10
N#Cc1c(SCC(N)=O)nsc1SCc1ccccc1Cl | 8 | -35 | 2 | 0 | -13 | -4
Cc1nc2c(F)c(F)c(C(F)(F)F)c(F)c2[nH]1 | 5 | 57* | 1 | 1 | -16 | -6
CCn1c(COc2cccc(C)c2C)nnc1SCC(=O)N1CCN(c2ccc(OC)cc2)CC1 | 5 | -71 | -2 | 8.8* | -2 | -4
CN1C(=O)C(O)(CC(=O)/C=C\c2ccc3c(c2)OCO3)c2ccccc21 (stereo not drawn) | 2 | nt | 1 | 1 | nt | 11*
Cc1ccc(-c2cc(-c3ccccc3)nc(Cl)n2)cc1 | 4 | -11 | -1 | 9.4* | -23 | -4
CN(C)c1ccnc2sc3c(NCC(O)CO)ncnc3c12 (stereo not drawn) | 3 | -12 | 0 | 0 | 2 | -2
COc1ccccc1-c1ccc(=O)n(CC(=O)NC2CCc3ccccc32)n1 (stereo not drawn) | 1 | nt | 1 | 7 | nt | 0
CCOC(=O)c1c(NC(=O)C2C3C=CC(C3)C2C(=O)O)sc2c1CCC(CC)C2 (stereo not drawn) | 4 | -15 | 4 | 1 | 42* | -3
CCC(C)Oc1nc2c(c(=O)n(C)c(=O)n2C)n1C (stereo not drawn) | nt | nt | -4 | nt | nt | nt
FC(F)(F)c1cc(-c2cccs2)nc2nc(N3CCOCC3)sc12 | 4 | nt | 3 | 0 | nt | -5
Cc1sc2c(c1C)CN(CCN1CCOCC1)CN2C(=O)c1ccccc1 | 3 | nt | -1 | 0 | nt | -8
CN1CCN(C(=O)C2=C[C@@H](c3csc4ccccc34)C[C@@H](OCc3ccc(CO)cc3)O2)CC1 | 1 | nt | -2 | 0 | nt | -4
COc1ccc(OC)c(C2C3=C(COC3=O)Nc3cc4c(cc32)OCO4)c1 (stereo not drawn) | 10 | 13 | 111* | 3 | -17 | -1
